# Results reported in ChEMBL document CHEMBL1275530, “Aspergillus fumigatus forms biofilms with reduced antifungal drug susceptibility on bronchial epithelial cells” (2008).
# *1 amine or outer side, *2 acyl side, *3 side chain or, on linkers, in order; H or OH if unused. Where a SMILES comes first, the peptide text is derived from it. Bridges are numbered along the chain shown (N, C = ends). [ ]: non-standard residue; d: D form. The star is where a group is joined. hTyr(3S-OH,4S-OH,3'-OSO3H) = N[C@H](C(=O)O)[C@H](O)[C@@H](O)c1ccc(O)c(OS(=O)(=O)O)c1; Orn(4R-OH,5R-OH) = O=C([C@H](C[C@@H](O)[C@@H](O)N[*:3])N[*:1])[*:2]; Pro(3S-OH,4S-Me) = C[C@H]1CN[C@H](C(=O)O)[C@H]1O; X1 = CCCCCOc1ccc(-c2cc(-c3ccc(C(=O)*)cc3)no2)cc1; Gln(3R-OH) = NC(=O)C[C@@H](O)[C@H](N)C(=O)O; Hyp = O=C(O)[C@@H]1C[C@@H](O)CN1
# Assays:
# Format in all cases: functional
# [1] = system: Aspergillus fumigatus; experiment: Antifungal activity against Aspergillus fumigatus ATCC 9197 grown as planktonic cell on CFBE41o cell after 48 hrs by broth microdilution method; details: ATCC 9197, 48 h
# How it was run: (§1)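 CLSI M38-A broth microdilution on planktonic conidia, with drugs added at once and end points read at 24 h and 48 h. Ranges in μg/ml: AMB 0.06 to 32; liposomal AMB, voriconazole, posaconazole, itraconazole, caspofungin and micafungin 0.03 to 16. Inoculum was the same as in the XTT assay. Three repeats.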
# [2] = system: Aspergillus fumigatus; experiment: Antifungal activity against Aspergillus fumigatus ATCC 9197 grown as biofilm on 16HBE cell after 24 to 48 hrs by XTT assay
# How it was run: (§2)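 Biofilm grown in PS 96-well plates on confluent 16HBE14o− (1) or CFBE41o− (2) cells on fibronectin/collagen coating. Conidia (10^6/ml) in MEM plus 10% FCS adhered 2 h at 37°C, 5% CO2. Drugs were added after 24–48 h of biofilm growth and incubated another 24 h and 48 h. Sessile MIC was read by XTT as 50% (MIC-2) or 90% (MIC-1) inhibition of metabolic activity versus drug-free control. CFU were also plated. Three repeats.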
# [3] = system: Aspergillus fumigatus; experiment: Antifungal activity against Aspergillus fumigatus ATCC 9197 grown as biofilm on CFBE41o cell after 24 to 48 hrs by XTT assay; how it was run: as §2
# [4] = system: Aspergillus fumigatus; experiment: Antifungal activity against Aspergillus fumigatus ATCC 9197 grown as planktonic cell on 16HBE cell after 48 hrs by broth microdilution method; details: ATCC 9197, 48 h; how it was run: as §1
# [5] = system: Aspergillus fumigatus; experiment: Antifungal activity against Aspergillus fumigatus ATCC 9197 grown as biofilm on polystyrene after 24 to 48 hrs by XTT assay
# How it was run: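 Biofilm was formed on polystyrene without epithelial cells, starting from 10^6 conidia/ml in MEM plus 10% FCS. Drugs were added after 24–48 h of biofilm growth. After a further 24 h and 48 h, XTT reduction gave MICs at 50% and 90% inhibition of metabolic activity relative to a drug-free control.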
# [6] = system: Aspergillus fumigatus; experiment: Antifungal activity against Aspergillus fumigatus ATCC 9197 grown as planktonic cell on polystyrene after 48 hrs by broth microdilution method; details: ATCC 9197, 48 h; how it was run: as §1
MIC50 [1],MIC90 [1],MIC50 [2],MIC90 [2],MIC50 [3],MIC90 [3],MIC50 [4],MIC90 [4],MIC50 [5],MIC90 [5],MIC50 [6],MIC90 [6],SMILES
0.5 µg/mL,1 µg/mL,> 8 µg/mL,> 8 µg/mL,> 8 µg/mL,> 8 µg/mL,0.5 µg/mL,1 µg/mL,–,–,–,–,"CCCCCOc1ccc(-c2cc(-c3ccc(C(=O)N[C@H]4C[C@@H](O)[C@@H](O)NC(=O)[C@@H]5[C@@H](O)[C@@H](C)CN5C(=O)[C@H]([C@H](O)CC(N)=O)NC(=O)[C@H]([C@H](O)[C@@H](O)c5ccc(O)c(OS(=O)(=O)O)c5)NC(=O)[C@@H]5C[C@@H](O)CN5C(=O)[C@H]([C@@H](C)O)NC4=O)cc3)no2)cc1 [MICAFUNGIN] (X1-[Orn(4R-OH,5R-OH)]T[Hyp][hTyr(3S-OH,4S-OH,3'-OSO3H)][Gln(3R-OH)][Pro(3S-OH,4S-Me)]; lactam 1-C)"
0.5 µg/mL,1 µg/mL,2 µg/mL,4 µg/mL,4 µg/mL,8 µg/mL,0.5 µg/mL,1 µg/mL,8 µg/mL,16 µg/mL,1 µg/mL,1 µg/mL,C[C@@H]1[C@H](O)[C@@H](C)/C=C/C=C/C=C/C=C/C=C/C=C/C=C/[C@H](O[C@@H]2O[C@H](C)[C@@H](O)[C@H](N)[C@@H]2O)C[C@@H]2O[C@](O)(C[C@@H](O)C[C@@H](O)[C@H](O)CC[C@@H](O)C[C@@H](O)CC(=O)O[C@H]1C)C[C@H](O)[C@H]2C(=O)O [AMPHOTERICIN B]
0.125 µg/mL,0.25 µg/mL,1 µg/mL,1 µg/mL,1 µg/mL,2 µg/mL,0.125 µg/mL,0.25 µg/mL,2 µg/mL,4 µg/mL,0.5 µg/mL,1 µg/mL,CCC(C)n1ncn(-c2ccc(N3CCN(c4ccc(OCC5COC(Cn6cncn6)(c6ccc(Cl)cc6Cl)O5)cc4)CC3)cc2)c1=O (stereo unspecified) [ITRACONAZOLE]
0.5 µg/mL,1 µg/mL,> 8 µg/mL,> 8 µg/mL,> 8 µg/mL,> 8 µg/mL,0.5 µg/mL,1 µg/mL,–,–,–,–,CC[C@H](C)C[C@H](C)CCCCCCCCC(=O)N[C@H]1C[C@@H](O)[C@@H](NCCN)NC(=O)[C@@H]2[C@@H](O)CCN2C(=O)[C@H]([C@H](O)CCN)NC(=O)[C@H]([C@H](O)[C@@H](O)c2ccc(O)cc2)NC(=O)[C@@H]2C[C@@H](O)CN2C(=O)[C@H]([C@@H](C)O)NC1=O [CASPOFUNGIN]

SMILES,MIC50 [1],MIC90 [1],MIC50 [2],MIC90 [2],MIC50 [3],MIC90 [3],MIC50 [4],MIC90 [4],MIC50 [5],MIC90 [5],MIC50 [6],MIC90 [6]
C[C@@H](c1ncncc1F)[C@](O)(Cn1cncn1)c1ccc(F)cc1F [VORICONAZOLE],0.125 µg/mL,0.125 µg/mL,1 µg/mL,1 µg/mL,1 µg/mL,2 µg/mL,0.125 µg/mL,0.125 µg/mL,–,–,–,–
CC[C@@H]([C@H](C)O)n1ncn(-c2ccc(N3CCN(c4ccc(OC[C@@H]5CO[C@@](Cn6cncn6)(c6ccc(F)cc6F)C5)cc4)CC3)cc2)c1=O [POSACONAZOLE],0.125 µg/mL,0.125 µg/mL,1 µg/mL,1 µg/mL,1 µg/mL,2 µg/mL,0.125 µg/mL,0.125 µg/mL,–,–,–,–
